Measurements published in ChEMBL document CHEMBL1143096, “Synthesis and antitumor activity of benzils related to combretastatin A-4” (Bioorg Med Chem Lett, 2008).
Activity calls are given as the source filed them. The rule behind the calls is not given here.

Key:
[1] = Inhibition of tubulin assembly at 130 uM
HCT-116 [2] = experiment: Cytotoxicity against human HCT116 cells; format: functional, cell-based
Summary of the method: (§1)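 Growth inhibition assay; IC50 taken as the sample concentration producing 50% reduction in cell growth, each drug concentration tested in triplicate.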

[3] = Inhibition of tubulin assembly
[4] = Inhibition of tubulin assembly at 13 uM
MDA-MB-231 = experiment: Cytotoxicity against human MDA-MB-231 cells; format: functional, cell-based
HCT-116 [5] = experiment: Cell cycle arrest in human HCT116 cells assessed as accumulation at G2/M phase at 50 nM after 24 hrs by flow cytometry; format: functional
Summary of the method: (§2)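 Flow cytometry of cellular DNA content after 24 h exposure to 10, 20 or 50 nM; percentage of cells in G2/M phase reported, DMSO vehicle control; data representative of three independent experiments.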

K562 = experiment: Cytotoxicity against human K562 cells; format: functional, cell-based
[6] = Cell cycle arrest in human H1299 cells assessed as accumulation at G2/M phase at 10 nM after 24 hrs by flow cytometry; format: functional, cell-based; details: NCI-H1299; summary of the method: as §2
[7] = Cell cycle arrest in human H1299 cells assessed as accumulation at G2/M phase at 50 nM after 24 hrs by flow cytometry; format: functional, cell-based; details: NCI-H1299; summary of the method: as §2
[8] = Cell cycle arrest in human H1299 cells assessed as accumulation at G2/M phase at 20 nM after 24 hrs by flow cytometry; format: functional, cell-based; details: NCI-H1299; summary of the method: as §2
HCT-116 [9] = experiment: Induction of apoptosis in human HCT116 cells after 24 hrs by caspase activation assay; format: functional, cell-based
Summary of the method: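 Cells treated with 10, 50 and 100 nM for 24 h; caspase 3 and 7 activities measured by standard caspase cleavage assay.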

[10] = Cytotoxicity against human H1299 cells; format: functional, cell-based; details: NCI-H1299; summary of the method: as §1
HUVEC [11] = experiment: Cytotoxicity against HUVEC; format: cell-based; details: Homo sapiens
Summary of the method: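 HUVEC proliferation measured after 72 h incubation; IC50 derived for growth inhibition.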

HCT-116 [12] = experiment: Cell cycle arrest in human HCT116 cells assessed as accumulation at G2/M phase at 20 nM after 24 hrs by flow cytometry; format: functional; summary of the method: as §2
HCT-116 [13] = experiment: Cell cycle arrest in human HCT116 cells assessed as accumulation at G2/M phase at 10 nM after 24 hrs by flow cytometry; format: functional; summary of the method: as §2
HUVEC [14] = experiment: Disruption of integrity of newly formed blood vessels of HUVEC at 100 nM after 3 hrs by tube formation assay; format: functional, cell-based; details: Homo sapiens, Blood vessel
Summary of the method: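 HUVEC seeded on Matrigel; 24 h later, compound (100 nM) or vehicle added to formed cords; images taken 3 h after addition to assess network integrity.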

| SMILES | inhibition [1] | IC50 (HCT-116 [2]) | inhibition [4] | other results |
| --- | --- | --- | --- | --- |
| COc1ccc(C(=O)C(=O)c2cc(OC)c(OC)c(OC)c2)cc1 | 89% | 0.3 µM | 58% | IC50 [3]: 21 µM |
| COc1ccc(C(=O)C(=O)c2cc(OC)c(OC)c(OC)c2)cc1OC | 85% | 0.3 µM | 52% | IC50 [3]: 63 µM |
| COc1ccc(C(=O)C(=O)c2cc(OC)c(OC)c(OC)c2)cc1F | 73% | 0.7 µM | 47% |  |
| COc1cc(C(=O)C(=O)c2ccc3ccccc3c2)cc(OC)c1OC | 80% | 3 µM | 23% |  |
| COc1cc(C(=O)C(=O)c2ccc(C#N)cc2)cc(OC)c1OC | 28% |  |  | Activity (HCT-116 [2]): inactive |
| COc1cc(C(=O)C(=O)c2ccccc2)cc(OC)c1OC | 79% | 3 µM | 34% |  |
| COc1ccc(C(=O)C(=O)c2cc(OC)c(OC)c(OC)c2)cc1NC(C)=O | 45% | 0.35 µM | 45% |  |
| COc1cc(C(=O)C(=O)c2ccccc2C#N)cc(OC)c1OC | 0% |  | 12% | Activity (HCT-116 [2]): inactive |
| COc1cc(C(=O)C(=O)c2cnc3ccccc3c2)cc(OC)c1OC | 58% |  | 35% | Activity (HCT-116 [2]): inactive |
| COc1ccc(C(=O)C(=O)c2cc(OC)c(OC)c(OC)c2)cc1O | 73% | 0.035 µM | 65% | IC50 (MDA-MB-231): 0.04 µM; Activity (HCT-116 [5]): 22.8%; IC50 (K562): 0.025 µM; Activity [6]: 11.4%; Activity [7]: 27.7%; IC50 [3]: 1.5 µM; Activity [8]: 15%; Activity (HCT-116 [9]): Active; IC50 [10]: 0.03 µM; IC50 (HUVEC [11]): 0.035 µM; Activity (HCT-116 [12]): 18.5%; Activity (HCT-116 [13]): 11% |
| COc1ccc(C(=O)C(=O)c2cc(OC)c(OC)c(OC)c2)cc1OC(C)=O | 14% | 0.04 µM |  | IC50 (MDA-MB-231): 0.04 µM; IC50 (K562): 0.025 µM; IC50 [10]: 0.03 µM |
| COc1cc(C(=O)C(=O)c2cccc(O)c2)cc(OC)c1OC | 69% | 2 µM | 42% |  |
| COc1ccc(/C=C\c2cc(OC)c(OC)c(OC)c2)cc1O [COMBRETASTATIN A4] | 88% | 0.0018 µM | 77% | IC50 [10]: 0.005 µM; IC50 (HUVEC [11]): 0.0025 µM |
| COc1ccc(C(=O)C(=O)c2cc(OC)c(OC)c(OC)c2)cc1N | 88% | 0.038 µM | 82% | IC50 (MDA-MB-231): 0.03 µM; Activity (HCT-116 [5]): 28%; IC50 (K562): 0.02 µM; Activity [6]: 11.7%; Activity [7]: 16.5%; IC50 [3]: 5 µM; Activity [8]: 12.2%; Activity (HCT-116 [9]): Active; Activity (HUVEC [14]): Active; IC50 [10]: 0.05 µM; IC50 (HUVEC [11]): 0.04 µM; Activity (HCT-116 [12]): 15.9%; Activity (HCT-116 [13]): 13% |
| COc1cc(C(=O)C(=O)c2ccccn2)cc(OC)c1OC | 23% |  |  | Activity (HCT-116 [2]): inactive |
